Compounds with a hit are over-represented: about 2.4% of the library has one in this group of screens.
Runt-CBFb FRET = inhibitors of human RUNX1 Runt domain binding to CBFb; AID 1496; 220,000 tested, 0.46% active; Q01196+Q13951; inhibition, % at 20 µM; Cerulean-Runt/Venus-CBFb FRET ratio 530/480, 1 h;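 active means inhibition over about 50% at 20 µM in the single-dose screen, limit read from the data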;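 further: 0% = DMSO wells and 100% = excess unlabeled CBFb competitor control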
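Buffer or medium: Tris pH 7.5 buffer with BSA. Assay system: Cerulean-labeled Runt domain protein. Amount: each fluorescent fusion protein 100 nM. Read-out basis: loss of energy transfer signal. Incubation: 1 h compound exposure, room temperature. Probe or stimulus: Venus-CBFb binding partner, 100 nM. Detection: FRET, excitation 422 nm, emission at 530 and 480 nm.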
EBV gp42 inh = blocks Epstein-Barr virus glycoprotein 42 binding; Q1HVG2; Fluorescence polarization binding assay, mP read-out; inhibition, % (tested at 21.74 µM); 220,000 tested, 0.42% active; AID 1085; in the data active means inhibition above about 50%
Target sequence (Q1HVG2 whole entry, looked up): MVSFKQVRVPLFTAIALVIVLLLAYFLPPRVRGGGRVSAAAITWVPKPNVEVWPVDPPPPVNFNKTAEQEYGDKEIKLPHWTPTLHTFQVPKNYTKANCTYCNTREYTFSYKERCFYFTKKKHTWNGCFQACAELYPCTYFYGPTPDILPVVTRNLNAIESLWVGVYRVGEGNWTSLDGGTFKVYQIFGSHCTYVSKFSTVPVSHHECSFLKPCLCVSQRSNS
RanGTP-Imp inh = inhibitors of RanGTP-importin-beta interaction, primary screen, biochemical, FRET, CFP-Ran, YFP-importin-beta, homogeneous | cell-free CFP-Ran/YFP-importin-beta FRET ratio | inhibition, % (no concentration beside the values) | 300,000 tested, 1.1% active;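 active means more than half of the replicate wells show a fall in the fluorescence ratio signal beyond about 16%, limit read from the data, passing the limit was not always enough; inconclusive means exactly half of the replicate wells pass the set limit; inactive means fewer than half of replicates pass the limit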;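 further: 0% = DMSO wells and 100% = Ran loaded with GDP instead of GTP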
Runt-SMMHC FRET = blocks binding of human RUNX1 Runt domain to CBFb-SMMHC; Q01196+Q13951; Cerulean-Runt/Venus-CBFb-SMMHC FRET ratio 530/480, 1 h; inhibition, % at 20 µM; 220,000 tested, 0.74% active;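 active means mean inhibition across duplicate retests at 20 µM reaching about 50%, limit read from the data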;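 further: 0% = DMSO wells and 100% = wells with excess untagged CBFb-SMMHC; inhibitors lower the FRET ratio by blocking Runt binding to CBFb-SMMHC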
MEX-5 binding = C. elegans MEX-5 TCR-2 RNA binding activity. Q9XUB2. activity score (negative = inhibition of binding), % at 10 µM. 300,000 tested, 0.38% active. MEX-5/FITC-TCR2 RNA binding, fluorescence polarization; stronger effect = lower value;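 active means inhibition past about -25% in most replicates, and total fluorescence under double the plate's negative control median, limit read from the data; inconclusive means replicates evenly split on the limit, or fluorescence at least double controls; inactive means too little inhibition in most replicates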;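 further: 0% = DMSO and -100% = 5 µM competing unlabeled TCR2 RNA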
Target sequence (Q9XUB2 whole entry, looked up): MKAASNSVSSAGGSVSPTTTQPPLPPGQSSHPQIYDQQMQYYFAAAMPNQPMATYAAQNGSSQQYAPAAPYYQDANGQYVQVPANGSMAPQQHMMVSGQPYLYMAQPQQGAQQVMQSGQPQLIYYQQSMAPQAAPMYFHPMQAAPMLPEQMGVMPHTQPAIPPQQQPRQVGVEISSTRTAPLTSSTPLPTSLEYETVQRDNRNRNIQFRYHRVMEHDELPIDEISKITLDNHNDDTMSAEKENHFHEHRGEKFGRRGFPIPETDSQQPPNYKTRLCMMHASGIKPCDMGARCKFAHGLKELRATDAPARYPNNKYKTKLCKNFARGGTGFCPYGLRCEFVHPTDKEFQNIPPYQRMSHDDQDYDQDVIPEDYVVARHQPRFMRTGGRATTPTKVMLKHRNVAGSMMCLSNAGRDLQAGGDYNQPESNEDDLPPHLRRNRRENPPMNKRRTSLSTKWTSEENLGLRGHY
LANA-H2A inh = blocks KSHV LANA binding to histone H2A/H2B; cell-free LANA-H2A/H2B peptide, fluorescence polarization; inhibition, % (test concentration not listed); 320,000 tested, 0.6% active; in the data active means inhibition mostly above about 10%, no sharp cut-off; inactive means mostly below about 6.7%
Starred values were filed as active, the others as inactive.

What do the screens show for `CC1CCCCC1NC(=O)C1CCN(S(=O)(=O)N2CCOCC2)CC1` (stereo not drawn)?
Runt-CBFb FRET: -0.9; EBV gp42 inh: 1.8; RanGTP-Imp inh: 6.5; Runt-SMMHC FRET: 3.1; MEX-5 binding: 1.3; LANA-H2A inh: 25.9*

How did Cc1cc(C)c2c(N)c3cccc(C)c3nc2n1 do in these assays?
Runt-CBFb FRET: 4.6; EBV gp42 inh: -5.7; RanGTP-Imp inh: 126.0*; Runt-SMMHC FRET: 78.7*; MEX-5 binding: -3.7; LANA-H2A inh: -4.6

What do the screens show for `CCC(=O)Nc1ccc2ccccc2c1`?
Runt-CBFb FRET: -1.0; EBV gp42 inh: -14.5; RanGTP-Imp inh: -1.6; Runt-SMMHC FRET: 3.5; MEX-5 binding: 2.0; LANA-H2A inh: 1.0

Results for COc1ccc(N/C=C/C(=O)c2ccc(Cl)cc2)cc1 ?
Runt-CBFb FRET: -78.5; EBV gp42 inh: 2.5; RanGTP-Imp inh: 0.2; Runt-SMMHC FRET: -120.3; MEX-5 binding: 1.1; LANA-H2A inh: 32.9*

What do the screens show for `CN(C(=O)Nc1cnc2ccccc2c1)c1ccccc1`?
Runt-CBFb FRET: 2.2; EBV gp42 inh: -11.8; RanGTP-Imp inh: -1.6; Runt-SMMHC FRET: 1.5; MEX-5 binding: -1.1; LANA-H2A inh: 1.8

Results for CN1CCc2c(sc(NC(=O)c3ccc([N+](=O)[O-])o3)c2C(N)=O)C1 ?
MEX-5 binding: -6.7; LANA-H2A inh: -3.9

Results for COc1ccc(OC)c(NC(=O)c2ccccc2OC(C)=O)c1 ?
RanGTP-Imp inh: -3.9; MEX-5 binding: 0.0; LANA-H2A inh: 0.1

Results for COc1ccc(N2CCN(c3nc(=S)n(-c4ccccc4)c(C)c3C(C)=O)CC2)cc1 ?
Runt-CBFb FRET: 7.0; EBV gp42 inh: -12.8; RanGTP-Imp inh: 91.8*; Runt-SMMHC FRET: -27.1; MEX-5 binding: 3.2; LANA-H2A inh: -4.9

How did O=C(NNC(=O)c1ccncc1)NC1CCCCC1 do in these assays?
Runt-CBFb FRET: -0.1; EBV gp42 inh: 2.9; RanGTP-Imp inh: -0.4; Runt-SMMHC FRET: -4.9; MEX-5 binding: -0.9; LANA-H2A inh: -0.8

Results for Cc1cccc(C(=O)NCC(c2ccc(F)cc2)N2CCOCC2)c1 (stereo not drawn) ?
Runt-CBFb FRET: -1.9; EBV gp42 inh: -5.3; RanGTP-Imp inh: 1.2; Runt-SMMHC FRET: -1.2; MEX-5 binding: 1.8; LANA-H2A inh: -1.8

Results for CCN(CC)C(=O)COc1ccc2c3c(c(=O)oc2c1C)CCCC3 ?
RanGTP-Imp inh: -4.2; MEX-5 binding: 0.7; LANA-H2A inh: -6.2

Results for CCC(NC(=O)OCc1ccccc1)C(=O)Oc1ccc2ccc(=O)oc2c1 (stereo not drawn) ?
RanGTP-Imp inh: 21.5*; MEX-5 binding: -3.1; LANA-H2A inh: 0.4

What do the screens show for `CCCN1CCN(C(=O)c2cccc3c2C(=O)N(CCOC)C3)CC1`?
Runt-CBFb FRET: 0.4; EBV gp42 inh: -16.6; RanGTP-Imp inh: 0.8; Runt-SMMHC FRET: -2.1; MEX-5 binding: 1.8; LANA-H2A inh: -2.6

What do the screens show for `CCOc1ccc(C2C(C#N)=C(N)SC(N)=C2C#N)cc1OC`?
Runt-CBFb FRET: 5.7; EBV gp42 inh: -18.6; RanGTP-Imp inh: 26.1*; Runt-SMMHC FRET: -6.7; MEX-5 binding: 12.8; LANA-H2A inh: -16.2

Results for COc1cccc(CNC(=O)CC2C(=O)NCCN2Cc2ccoc2)c1OC (stereo not drawn) ?
Runt-CBFb FRET: 1.9; EBV gp42 inh: -3.2; RanGTP-Imp inh: 0.3; Runt-SMMHC FRET: 1.5; MEX-5 binding: 0.0; LANA-H2A inh: 3.1

Results for Cc1ccc(C(=O)Nc2sc3c(c2C(=O)O)CCC(C)C3)o1 (stereo not drawn) ?
LANA-H2A inh: 2.4

What do the screens show for `CC1CC(Nc2cccc(O)c2)=CC(=O)O1` (stereo not drawn)?
Runt-CBFb FRET: 3.2; EBV gp42 inh: -31.1; RanGTP-Imp inh: inconclusive; Runt-SMMHC FRET: -2.2; MEX-5 binding: -3.1; LANA-H2A inh: -3.9

Results for O=C(CSc1nnc(C2CC2)n1-c1ccccc1)N1CCCC1 ?
LANA-H2A inh: 0.2

Results for COc1ccc(OC)c(/C=N/NC(=O)CCc2ccc(O)c(O)c2)c1 ?
Runt-CBFb FRET: 42.4; EBV gp42 inh: -0.2; RanGTP-Imp inh: 0.1; Runt-SMMHC FRET: 17.7; MEX-5 binding: -6.9; LANA-H2A inh: 1.0

How did CCN1CC=C2C(C#N)=C(N)C(C#N)(C#N)[C@H](c3cccc(OC)c3OC)[C@H]2C1 do in these assays?
Runt-CBFb FRET: 40.8; Runt-SMMHC FRET: 62.0*; LANA-H2A inh: 16.6

What do the screens show for `Fc1ccc(CSc2nc3ncccc3[nH]2)cc1`?
Runt-CBFb FRET: 102.4*; EBV gp42 inh: 10.2; RanGTP-Imp inh: inconclusive; Runt-SMMHC FRET: 109.9; MEX-5 binding: 0.0; LANA-H2A inh: 2.2

How did O=C1CCC/C1=c1\s/c(=C\c2cccnc2)c(=O)n1-c1ccccc1 do in these assays?
Runt-CBFb FRET: -6.5; EBV gp42 inh: -22.4; RanGTP-Imp inh: 3.1; Runt-SMMHC FRET: -16.3; MEX-5 binding: -25.7*; LANA-H2A inh: 0.7

Results for CCOC(=O)Cc1nc2ccccc2n(CC#N)c1=O ?
Runt-CBFb FRET: 0.1; EBV gp42 inh: -13.2; RanGTP-Imp inh: -0.6; Runt-SMMHC FRET: -3.0; MEX-5 binding: -33.4*; LANA-H2A inh: 2.8

Results for N#C/C(=C/N1CCOCC1)c1ccccc1 ?
Runt-CBFb FRET: -1.3; EBV gp42 inh: -15.9; RanGTP-Imp inh: 6.1; Runt-SMMHC FRET: 1.8; MEX-5 binding: -0.3; LANA-H2A inh: -2.4

What do the screens show for `CN(C)CCCNc1ncnc2c1cnn2-c1ccccc1`?
Runt-CBFb FRET: 0.9; EBV gp42 inh: -15.2; RanGTP-Imp inh: -3.2; Runt-SMMHC FRET: -3.8; MEX-5 binding: 1.5; LANA-H2A inh: 13.6*

What do the screens show for `CC(=O)c1cccc(NC(=O)C2CCN(S(=O)(=O)c3c(C)n[nH]c3C)CC2)c1`?
Runt-CBFb FRET: 100.2*; EBV gp42 inh: -11.1; RanGTP-Imp inh: 0.2; Runt-SMMHC FRET: -0.3; MEX-5 binding: 2.9; LANA-H2A inh: 0.3

What do the screens show for `COc1ccc(CCNC(=O)c2cc3c(=O)n4ccccc4nc3n(C3CCCCC3)c2=N)cc1`?
RanGTP-Imp inh: 63.4*; MEX-5 binding: -5.0; LANA-H2A inh: -2.2

Results for CCc1ccc(-c2cc(C(F)(F)F)n3nc(C(=O)Nc4c(C)nn(Cc5ccc(F)cc5)c4C)cc3n2)s1 ?
Runt-CBFb FRET: 10.6; EBV gp42 inh: -6.7; RanGTP-Imp inh: 58.4*; Runt-SMMHC FRET: 12.9; LANA-H2A inh: -3.3

How did Cc1csc(SCC(=O)Nc2ccc3[nH]c(=O)[nH]c3c2)n1 do in these assays?
LANA-H2A inh: -3.4

Compound activity: PubChem, several laboratories
